This is a sample that favours compounds with a hit; in the whole collection about 1.3% have one here.
Keap1-Nrf2 PPI: disrupts human Keap1 binding to Nrf2 peptide; Q14145; Keap1 Kelch-Nrf2 peptide fluorescence polarization, 1536-well; inhibition, % at 9.4 µM; 0.15% of 340,000 active; in the data active = inhibition above about 12%;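 note: human Keap1 Kelch domain with fluorescein labeled Nrf2 9mer peptide probe; higher means more block of Keap1 binding to Nrf2 peptide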
C-LANA FP: inhibitors of KSHV LANA C-terminal domain DNA binding | MBP-C-LANA/FAM-LBS DNA binding, fluorescence polarization | AID 504423 | inhibition, % at 9 µM | 0.078% of 340,000 active;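 active = highest replicate inhibition at or above 60% at 9 µM, even if other replicates fall short; inactive = all replicates below 60% inhibition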
T cell modulator: T cell immune modulators affecting CD8 T cell-vesicle binding | 2C CD8+ T cell-vesicle binding, flow cytometry; active compounds read low | response (vesicle binding), % at 7 µM | 0.068% of 330,000 active | AID 2052;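 active = response, share of CD8 T cells binding vesicles, and their 90th percentile fluorescence all below set limits, cut at about 80% in these data, passing the limit was not always enough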;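 note: values below 100% mean blocked vesicle binding to the CD8+ T cells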
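Assay system: 2C TCR transgenic mouse naive CD8+ T cells, MACS-purified | Read-out: CD8+ gate FL2 mean fluorescence as % of same-row positive control | Signal: High-throughput flow cytometry with anti-B7-1 and anti-CD8 staining | Timing: Binding step 1.5 h, 37 °C, antibody labelling 20 min, ice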
EBV gp42 inh: blocks Epstein-Barr virus glycoprotein 42 binding; Q1HVG2; Fluorescence polarization binding assay, mP read-out; inhibition, % (tested at 21.74 µM); 0.42% of 220,000 active; AID 1085; in the data active = inhibition above about 50%
Target sequence (Q1HVG2 whole entry, looked up): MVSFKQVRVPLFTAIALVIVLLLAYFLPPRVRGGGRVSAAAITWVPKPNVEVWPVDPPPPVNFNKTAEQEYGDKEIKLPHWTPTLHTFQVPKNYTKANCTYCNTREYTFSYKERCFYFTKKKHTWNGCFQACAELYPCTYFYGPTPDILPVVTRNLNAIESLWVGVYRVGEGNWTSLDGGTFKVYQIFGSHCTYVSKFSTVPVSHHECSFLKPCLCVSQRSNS
GRK2 aptamer HTS: inhibitors of human GRK2 displacing RNA aptamer. P25098. bead flow cytometry, FAM-aptamer displacement from GRK2. inhibition of aptamer binding, % at 10 µM. 0.59% of 330,000 active;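 active = inhibition of aptamer binding above 40%, roughly 3 SD of noise, on plates passing a quality check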;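 note: median bead fluorescence of bound FAM aptamer so fluorescent compounds give negative values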
MEX-5 binding: C. elegans MEX-5 TCR-2 RNA binding activity | Q9XUB2 | MEX-5/FITC-TCR2 RNA binding, fluorescence polarization; active compounds read low | activity score (negative = inhibition of binding), % at 10 µM | 0.38% of 300,000 active;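 active = inhibition past about -25% in most replicates, and total fluorescence under double the plate's negative control median, limit read from the data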
Target sequence (Q9XUB2 whole entry, looked up): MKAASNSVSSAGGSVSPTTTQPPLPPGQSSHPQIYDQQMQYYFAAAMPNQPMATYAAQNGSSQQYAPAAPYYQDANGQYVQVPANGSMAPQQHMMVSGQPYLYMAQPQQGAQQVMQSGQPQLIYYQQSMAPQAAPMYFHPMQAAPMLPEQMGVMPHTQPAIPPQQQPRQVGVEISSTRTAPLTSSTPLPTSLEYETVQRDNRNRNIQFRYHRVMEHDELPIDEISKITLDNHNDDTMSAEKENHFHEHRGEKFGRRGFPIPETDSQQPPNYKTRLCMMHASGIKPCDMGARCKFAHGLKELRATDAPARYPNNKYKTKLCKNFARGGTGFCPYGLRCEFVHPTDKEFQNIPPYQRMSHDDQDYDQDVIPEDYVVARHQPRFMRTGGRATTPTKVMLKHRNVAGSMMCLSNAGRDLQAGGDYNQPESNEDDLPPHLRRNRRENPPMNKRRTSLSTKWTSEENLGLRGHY
GRK2 CP1: human GRK2 inhibition confirmation, cherry pick 1; shares compounds with GRK2 aptamer HTS; bead-bound GRK2, FAM-aptamer displacement, flow cytometry; aptamer displacement, % at 10 µM; 4% of 2,000 active; AID 504451;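 active = aptamer displacement above 40%, near three times the noise of non-fluorescent compounds, on plates passing quality checks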;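 note: negative values mostly reflect intrinsic compound fluorescence rather than true enhancement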
FAM quench CP1: quenches fluorescent RNA aptamer, GRK2 hit artifact. 2,000 tested, under 10 active. shares compounds with GRK2 aptamer HTS. fluorescence response (% of DMSO), % at 10 µM. AID 504580. Carboxyfluorescein RNA aptamer on beads, flow cytometry quenching; active compounds read low;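 active = compounds that quench the bead-bound fluorescent RNA probe, cutting fluorescence to under half of the solvent control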;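 note: counterscreen run without GRK2 so only probe quenching by compound is measured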
GRK2 confirm 2: confirmation of human GRK2 inhibitors binding RNA aptamer site; 360 tested, under 10 active; bead-bound GRK2, FAM-aptamer displacement, flow cytometry; inhibition of aptamer binding, % at 10 µM; shares compounds with GRK2 aptamer HTS;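 active = inhibition of aptamer binding above 40%, about triple the noise seen with nonglowing compounds, on plates passing quality control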;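 note: negative values mostly come from compounds that fluoresce themselves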
FAM quench CP2: quenches fluorescent RNA aptamer, GRK2 hit artifact | shares compounds with GRK2 aptamer HTS | carboxyfluorescein RNA aptamer beads, flow cytometry quenching; active compounds read low | fluorescence response vs DMSO, % at 10 µM | 360 tested, under 10 active | AID 588494;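 active = response vs DMSO under 50%, meaning signal dropped by over half, treated as fluorescence quencher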;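 note: labelled aptamer on streptavidin beads without GRK2 as a quench counter-screen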
A number is an active result.

`COc1ccc(NC(=O)CSc2nc3ccccc3nc2N2CCCCC2)cc1` gave Keap1-Nrf2 PPI inactive, C-LANA FP inactive, T cell modulator inactive, GRK2 aptamer HTS inactive and MEX-5 binding inactive.
For Cc1ccc(C)c(NC(=O)c2ccc3ccccc3n2)c1 the results were Keap1-Nrf2 PPI inactive, C-LANA FP inactive, T cell modulator inactive, EBV gp42 inh inactive, GRK2 aptamer HTS inactive and MEX-5 binding inactive.
O=C1SC(SCc2ccccc2)=N/C1=C\c1ccco1 was read as Keap1-Nrf2 PPI inactive, C-LANA FP inactive, T cell modulator inactive, EBV gp42 inh inactive, GRK2 aptamer HTS inactive and MEX-5 binding inactive.
For O=C(CC1NC(=O)NC1=O)NC1(C(=O)NC2CCCCC2)CCCCC1 (stereo unspecified) the results were Keap1-Nrf2 PPI inactive, C-LANA FP inactive, T cell modulator inactive, EBV gp42 inh inactive, GRK2 aptamer HTS inactive and MEX-5 binding inactive.
For CCN(CC)N=Nc1ccc(S(=O)(=O)N2CCSC2C(=O)O)cc1 (stereo unspecified) the results were Keap1-Nrf2 PPI inactive, C-LANA FP inactive, T cell modulator inactive, EBV gp42 inh inactive, GRK2 aptamer HTS inactive and MEX-5 binding inactive.
For Cc1nnc(N2C(=O)C(O)=C(C(=O)c3ccco3)C2c2cccc3ccccc23)s1 (stereo unspecified) the results were Keap1-Nrf2 PPI inactive, C-LANA FP inactive, T cell modulator inactive, EBV gp42 inh inactive, GRK2 aptamer HTS inactive and MEX-5 binding inactive.
`CCOC(=O)C1=CC[C@H]2c3c(c4ccccc4n3C)C(=O)C1N2S(=O)(=O)c1ccc(C)cc1` gave Keap1-Nrf2 PPI inactive, C-LANA FP inactive, T cell modulator inactive and GRK2 aptamer HTS inactive.
COc1ccc(NC(=O)c2cc(S(=O)(=O)N3CCc4ccccc43)cn2C)c(OC)c1 was read as Keap1-Nrf2 PPI inactive, C-LANA FP inactive, T cell modulator inactive, GRK2 aptamer HTS inactive and MEX-5 binding inactive.
`CN(Cc1ccccc1)c1nc(CN2CCOCC2)nc2scc(-c3ccccc3)c12` gave Keap1-Nrf2 PPI inactive, C-LANA FP inactive, T cell modulator inactive, EBV gp42 inh inactive, GRK2 aptamer HTS inactive, MEX-5 binding inactive, GRK2 CP1 inactive and FAM quench CP1 inactive.
Screening COc1ccccc1NC(=O)CC1CCCC1 returned Keap1-Nrf2 PPI inactive, C-LANA FP inactive, T cell modulator inactive, GRK2 aptamer HTS 61, MEX-5 binding inactive, GRK2 CP1 inactive and FAM quench CP1 inactive.
CC(C)CC(=O)Nc1nnc(S(=O)(=O)N2CCCCCC2)s1 was read as Keap1-Nrf2 PPI inactive, C-LANA FP inactive, T cell modulator inactive, GRK2 aptamer HTS inactive and MEX-5 binding inactive.
`Cc1ccc(NC(=O)C2C3CCCCC32)cc1[N+](=O)[O-]` (stereo unspecified) gave Keap1-Nrf2 PPI inactive, C-LANA FP inactive, T cell modulator inactive, GRK2 aptamer HTS inactive and MEX-5 binding inactive.
`CC(=O)Nc1ccc(N(C(=O)CNC(=O)c2cccs2)C(C(=O)NC(C)(C)C)c2ccccc2)cc1` (stereo unspecified) gave Keap1-Nrf2 PPI inactive, C-LANA FP inactive, T cell modulator inactive, EBV gp42 inh inactive, GRK2 aptamer HTS inactive and MEX-5 binding inactive.
For O=C(O)C1CC(c2cccc(Br)c2)=NO1 (stereo unspecified) the results were Keap1-Nrf2 PPI inactive, C-LANA FP inactive, T cell modulator inactive, EBV gp42 inh inactive, GRK2 aptamer HTS inactive, MEX-5 binding inactive, GRK2 confirm 2 inactive and FAM quench CP2 inactive.
For CSc1nc(C)c(CCOCc2ccccc2)c(=O)[nH]1 the results were Keap1-Nrf2 PPI inactive, C-LANA FP inactive, T cell modulator inactive, EBV gp42 inh inactive, GRK2 aptamer HTS inactive and MEX-5 binding inactive.
`O=C(COc1cccc(F)c1)NNC(=O)Cc1ccc(S(=O)(=O)N2CCOCC2)s1` gave Keap1-Nrf2 PPI inactive, C-LANA FP inactive, T cell modulator inactive, GRK2 aptamer HTS 46, GRK2 CP1 inactive and FAM quench CP1 inactive.
For O=C(O)c1ccc2nc(-c3ccccc3)sc2c1 the results were Keap1-Nrf2 PPI inactive, C-LANA FP inactive, T cell modulator inactive, EBV gp42 inh inactive, GRK2 aptamer HTS inactive and MEX-5 binding inactive.
COC(=O)[C@H](Cc1ccc(O)cc1)NCCCn1cnc(C(=O)Nc2ccc(C)c(C)c2)n1 was read as Keap1-Nrf2 PPI inactive and C-LANA FP inactive.
OCCSc1nc(N2CCOCC2)nc(N2CCOCC2)n1 was read as Keap1-Nrf2 PPI inactive, C-LANA FP inactive, T cell modulator inactive, EBV gp42 inh inactive, GRK2 aptamer HTS inactive, MEX-5 binding inactive, GRK2 CP1 inactive and FAM quench CP1 inactive.
For COCCn1c(SCC(=O)Nc2cccc(C)c2)nnc1C(C)C the results were Keap1-Nrf2 PPI inactive, C-LANA FP inactive, T cell modulator inactive, EBV gp42 inh inactive, GRK2 aptamer HTS 41, MEX-5 binding inactive, GRK2 confirm 2 inactive and FAM quench CP2 inactive.
CC1CCC(NC(=O)N(CCCl)N=O)CC1 (stereo unspecified) was read as Keap1-Nrf2 PPI inactive, C-LANA FP inactive, T cell modulator inactive, GRK2 aptamer HTS inactive, MEX-5 binding inactive, GRK2 CP1 inactive and FAM quench CP1 inactive.
`CC(C)Oc1ccc(CCNC(=O)C2CCC(=O)N(Cc3cccc(F)c3)C2)cc1` (stereo unspecified) gave Keap1-Nrf2 PPI inactive, C-LANA FP inactive, T cell modulator inactive, GRK2 aptamer HTS inactive and MEX-5 binding inactive.
COc1ccccc1N=Nc1c(O)[nH]c2ccc(Br)cc12 was read as Keap1-Nrf2 PPI inactive, C-LANA FP inactive, T cell modulator inactive, GRK2 aptamer HTS inactive and MEX-5 binding inactive.
COc1ccc(/C=N/OCC(=O)N=Nc2c(O)[nH]c3ccc(Br)cc23)cc1 was read as Keap1-Nrf2 PPI inactive, C-LANA FP inactive, T cell modulator inactive, EBV gp42 inh inactive, GRK2 aptamer HTS inactive and MEX-5 binding inactive.
Screening O=C1NC(=S)S/C1=C\c1ccc(SCc2ccccc2)o1 returned Keap1-Nrf2 PPI inactive, C-LANA FP inactive, T cell modulator inactive, EBV gp42 inh inactive, GRK2 aptamer HTS 46, GRK2 CP1 inactive and FAM quench CP1 inactive.
`COc1ccccc1CNC(=O)CN1C(=O)c2cccc(N)c2C1=O` gave Keap1-Nrf2 PPI inactive, C-LANA FP inactive, T cell modulator inactive, GRK2 aptamer HTS inactive and MEX-5 binding inactive.

High-throughput results as filed in PubChem.
